Vif inh: HIV Vif inhibition. HEK293T cells, Vif self-association by quenched fluorescence, imaging, 24 h. inhibition, % at 7.49 µM. actives 0.35% (n = 340,000); in the data active = inhibition above about 50%, passing the limit was not always enough
PglD inh: inhibitors of Campylobacter jejuni PglD acetyltransferase | inhibition, % at 12.5 µM | AID 602405 | purified PglD enzyme, DTNB colorimetric CoA detection | actives 0.098% (n = 360,000); in the data active = inhibition above about 16%, passing the limit was not always enough
Cneo AK release: Cryptococcus neoformans lysis via adenylate kinase release | C. neoformans lysis, adenylate kinase release luminescence, 4 h; normalised: neutral wells 0, clomiphene wells 100 | lysis activity, % at 15 µM | actives 0.2% (n = 360,000);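 active = mean lysis activity across replicates of at least 80%, whatever share of replicates individually reach that level; inactive = mean lysis activity below 80%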
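Test system: log-phase Cryptococcus neoformans yeast cells. Input: 5 × 10^6 yeast cells/mL. Medium: fresh YPD growth medium. Doses: single dose. Incubation: static 4 h at 37 °C with compound, 1 h detection. Measured by: luminescent adenylate kinase detection reagent. Read-out: signal increase indicating cell lysis. Benchmarks: Clomiphene.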
PGC1a acetyl inh: PGC1a acetylation modulation, inhibitor mode. U2OS PGC1a acetylation, AlphaScreen anti-acetyl-lysine; with virally co-expressed GCN5 acetyltransferase. inhibition, % at 15.6 µM. actives 0.17% (n = 350,000). AID 651687;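 active = every replicate shows inhibition of at least 40%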;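 note: 0% = neutral control wells and 100% = positive control wells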
Ecoli rRNA inh: inhibits bacterial ribosomal RNA function over humanized ribosomes; E. coli WT GFP vs humanized-ribosome RFP mutants, fluorescence, 24 h; hits give low values; DMSO median 0, no signal -100; GFP signal change (wild-type ribosome), % (test concentration not listed); actives 1.6% (n = 350,000);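 active = significant combined selectivity score with lowered wild-type GFP, culture density cut under 30%, mutant RFP and density less affected; inactive = any of these conditions unmet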
FGF22 binding: FGF22 (human) thermal shift binding | actives 1.5% (n = 340,000) | activity (Tm shift, normalised), % at 9.99 µM | recombinant FGF22 thermal shift, SYPRO orange fluorescence; percent of sucrose octasulfate shift, DMSO zero | AID 651658 | Q9HCT0;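 active = mean Tm shift, scaled 0 neutral to 100 positive control, at about 1.3% or above, every replicate too, limit read from the data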
Target sequence (Q9HCT0 whole entry, looked up): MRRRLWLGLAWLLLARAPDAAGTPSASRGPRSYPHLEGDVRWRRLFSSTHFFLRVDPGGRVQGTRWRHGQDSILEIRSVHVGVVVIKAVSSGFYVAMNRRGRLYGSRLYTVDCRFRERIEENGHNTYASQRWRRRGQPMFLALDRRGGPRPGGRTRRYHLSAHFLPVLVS
Numbers without * were called inactive; . = not tested or not shown; ! = not active in a repeat. The list is not random: actives were taken first. Their share in the collection is about 2.9%.

SMILES | Vif inh | PglD inh | Cneo AK release | PGC1a acetyl inh | Ecoli rRNA inh | FGF22 binding
CC(C)Cn1c(N)c(C(=O)COC(=O)c2ccc([N+](=O)[O-])o2)c(=O)n(C)c1=O | -3 | . | . | . | -14 | 43*
Cc1ccc2c(C)c(C(=O)NCc3ccc(S(N)(=O)=O)cc3)oc2c1C | 1 | . | . | 3 | 13 | 43*
CCOc1ccc(NC(=O)/C(C#N)=C\c2ccc(N3CCCC3)c(C)c2)cc1 | 54* | . | . | . | -11 | 0
CN(CCC#N)c1ccc(/C=C(\C#N)c2ccccn2)cc1 | -9 | -13 | -23 | 7 | -9 | 0
COc1ccc(CC(=O)NC(C)CCc2ccccc2)cc1OC (stereo not given) | -7 | -2 | 0 | 2 | 8 | 0
COc1ccc(C2CC(c3cccs3)=NN2C(=O)CN2CCCCC2)cc1 (stereo not given) | -2 | . | . | -6 | 12 | 0
CCN(C(=O)COC(=O)c1ccc(Cl)c(N)c1)C1CCS(=O)(=O)C1 (stereo not given) | -11 | 6 | 1 | 6 | 7 | 43*
Nc1nc(SCc2ccccc2)c2ncn(Cc3ccccc3)c2n1 | 0 | -7 | -1 | -4 | -17* | 0
O=C(c1ccco1)N1CCN(C(=S)Nc2ccc(Br)cc2Cl)CC1 | 12 | -3 | 4 | . | -44* | 0
CCOc1ccc(N(CC(=O)NCCSc2ccccn2)S(C)(=O)=O)cc1 | -8 | 4 | 0 | -12 | . | .
Cc1ccc([N+](=O)[O-])cc1S(=O)(=O)N1CCC(C)CC1 | -5 | . | . | -9 | -13 | 0
O=C(N[C@H]1CC[C@H](CCNC(=O)c2ccccc2F)O[C@@H]1CO)c1cnccn1 | . | -2 | 45 | 4 | -3 | 1
O=C(c1cc2cc(F)ccc2[nH]1)N1CCN(Cc2ccc3c(c2)OCO3)CC1 | 6 | 1 | -4 | -4 | -40* | 0
C[C@@H]1CN([C@H](C)CO)C(=O)c2cc(C#CCc3ccccc3)cnc2O[C@@H]1CN(C)C(=O)C1CC1 | . | -2 | -7 | -2 | 1 | 0
CC1CN(S(=O)(=O)c2ccc(C(=O)NCCCn3ccnc3)cc2)CC(C)O1 (stereo not given) | 52* | . | . | -411 | 21 | 0
CCCNC(=O)N1CC2(CCN(S(=O)(=O)c3ccc(OC)cc3)CC2)c2c(n(C)c3cc(OC)ccc23)[C@@H]1CO | . | . | . | . | -2 | 0
Cc1cc(CNC(=S)Nc2ccc(Br)cc2Cl)nn1C | -7 | . | . | . | -47* | 42
COc1ccccc1C(=O)Nc1ccc2c(c1)OC[C@@H](C)NC[C@@H](C)[C@@H](OC)CN(C)C2=O | . | 0 | 22 | 13 | 2 | .
C[C@@H]1CN([C@H](C)CO)C(=O)c2cc(C#CC(C)(C)O)cnc2O[C@@H]1CN(C)Cc1cncnc1 | . | 1 | 85* | 5 | 4 | 0
O=C(NCCc1ccncc1)[C@@H]1[C@@H](CO)[C@@H]2Cn3c(ccc(-c4ccc(F)cc4)c3=O)[C@H]1N2 | . | -3 | -3 | . | 0 | 0
CNc1snc(C)c1C(=O)OC(C)C(=O)c1ccc(F)cc1 (stereo not given) | -7 | -6 | -1 | . | -24* | 0
O=C(O)/C(=C\c1ccc2ccccc2c1)c1cccc2ccccc12 | -4 | . | . | -1 | -47* | 0
Cc1ccc(CNC(=O)[C@H]2O[C@@H](n3cnc4c(N)ncnc43)[C@H](O)[C@@H]2O)o1 | 24 | 5 | -2 | -8 | -6 | 0
COc1ccccc1N/N=C/c1ccc2c(c1)OCO2 | -4 | -10 | 0 | . | 12 | 44*
COc1ccc(S(=O)(=O)N(C)C[C@@H]2Oc3ccc(NC(=O)C4CC4)cc3C(=O)N([C@@H](C)CO)C[C@H]2C)cc1 | . | 13 | 60 | 0 | 2 | 0
SMILES | Vif inh | PglD inh | Cneo AK release | PGC1a acetyl inh | Ecoli rRNA inh | FGF22 binding
CC1(c2ccc(OCC#N)cc2)C=C(c2ccc(OCC#N)cc2)n2nc(C(F)(F)F)nc2N1 (stereo not given) | -11 | . | . | . | -27* | 0
CCOC(=O)N1CCN(C(=O)c2ccc3c(c2)N(Cc2cc(C)ccc2C)C(=O)c2ccccc2S3=O)CC1 (stereo not given) | -9 | 1 | 1 | -17 | -20* | 0
CN=c1scc(-c2cccs2)n1/N=C/c1ccccc1O | -15 | . | . | . | -27* | 1
O=c1c2ccccc2nc(COc2ccccc2)n1/N=C/c1c[nH]c2ccccc12 | 5 | -2 | -2 | . | 5 | 0
COc1ccc(C(=O)NCC(=O)N2CCCC(C)C2)cc1OC (stereo not given) | 8 | . | . | . | 10 | 43*
C/[N+]([O-])=C/c1c(OCc2ccc(Cl)cc2Cl)ccc2ccccc12 | -6 | . | . | . | 4 | 45*
COc1cccc(C(=O)Nc2ccc3c(c2)OC[C@@H](C)N(CC2CC2)C[C@H](C)[C@@H](OC)CN(C)C3=O)c1 | . | -2 | 2 | 14 | -4 | 0
CCOC(=O)c1c(NC(=O)CCC(=O)N2CCOCC2)sc2c1CC(C)(C)OC2 | 55* | 7 | -3 | 3 | . | .
CNC[C@@H]1Oc2cc(Br)ccc2S(=O)(=O)N([C@H](C)CO)C[C@H]1C | -1 | -1 | 100*! | -5 | 16 | 0
Cc1ccc(N(Cc2ccc(C(=O)NN=C3CCN(C)CC3)cc2)S(C)(=O)=O)cc1C | 64* | . | . | . | . | .
COc1ccc(C)cc1NC(=O)CN1CCN(S(=O)(=O)c2ccc(C(C)C)cc2)CC1 | -10 | 4 | 0 | -11 | . | .
COc1ccc(NC(=O)c2ccc3[nH]c(C)c(C)c3c2)cc1 | -19 | 1 | -6 | -8 | -25* | 1
C/C=C/c1ccc([C@@H]2[C@@H](CNC(=O)c3ccccc3)N(C(C)=O)[C@H]2CO)cc1 | . | 6 | 81* | -7 | -4 | .
CCCCCNCC(=O)Nc1cc(C(F)(F)F)ccc1OCCOC | -9 | . | . | . | 7 | 44*
Nc1ccc(C(=O)OCC(=O)N2CCOCC2)cc1[N+](=O)[O-] | -13 | . | . | 12 | . | 43*
CN1/C(=C/c2cccc[n+]2C)Sc2ccccc21 | 118* | -1 | -1 | . | 25 | 0
CO[C@H]1CN(C)C(=O)c2cc(NC(=O)C3CC3)ccc2OC[C@H](C)N(C(=O)c2cccnc2)C[C@@H]1C | . | -2 | -5 | -5 | 1 | 0
COc1ccc(S(=O)(=O)N2c3cc(Cl)ccc3Oc3nc4ccccc4nc32)cc1 | 58* | -5 | 0 | -9 | . | .
COc1ccc(NC(=O)N2CC3(C2)CN(CC2CC2)[C@H](CO)c2c3c3ccc(OC)cc3n2C)cc1 | . | . | . | -2 | -7 | 0
Cc1noc(C)c1NC(=O)N(C)C[C@H]1Oc2c(NS(=O)(=O)c3ccc(Cl)cc3)cccc2C(=O)N([C@H](C)CO)C[C@H]1C | . | 1 | 4 | -7 | 4 | 0
C[C@@H]1CN([C@@H](C)CO)C(=O)c2cc(NS(=O)(=O)c3cn(C)cn3)ccc2O[C@@H](C)CCCCO[C@H]1CN(C)S(=O)(=O)c1ccc(F)cc1 | . | -6 | -5 | 0 | -1 | 0
CCC(=O)N(C)C[C@@H]1Oc2cc(Br)ccc2S(=O)(=O)N([C@H](C)CO)C[C@@H]1C | . | -1 | 2 | -11 | -1 | 0
COCC#Cc1cnc2c(c1)C(=O)N([C@H](C)CO)C[C@@H](C)[C@@H](CN(C)S(=O)(=O)c1ccccc1)O2 | . | 2 | 3 | 13 | 2 | 0
O=C(Nc1ccc2c(c1)OCCO2)C1CCN(S(=O)(=O)c2ccc3c(c2)OCCO3)CC1 | -4 | -3 | 1 | -12 | -32* | .
